The source made the active and inactive calls. The rule behind the calls is not given here.
How the values were obtained:
[1] = system: SN12C; experiment: Growth inhibition of human SN12C cells incubated for 48 hrs by sulforhodamine B assay; assay type: functional; details: for CC50: read-out: LC50 (the source's name)
Method in brief: (§1)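 NCI-60 panel cells grown in RPMI-1640 with 5% FBS and 2 mM L-glutamine, preincubated 24 h at 37 °C/5% CO2. Time-zero plates were TCA-fixed at compound addition. DMSO stocks were diluted in medium and tested at five final concentrations (100, 10, 1.0, 0.1, 0.01 µM) for 48 h. Cells were TCA-fixed, stained with SRB and read at 515 nm. GI50 = 50% lower net protein increase versus control.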

[2] = system: BT-549; experiment: Growth inhibition of human BT549 cells at 10 uM incubated for 48 hrs by sulforhodamine B assay; assay type: functional, cell-based
Method in brief: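 NCI 60-cell-line screen at a single 10 µM dose. Cells in RPMI-1640 with 5% FBS and 2 mM L-glutamine, pre-incubated 24 h, then treated for 48 h at 37 °C. TCA fixation, sulforhodamine B staining, absorbance at 515 nm. Percentage growth calculated against time-zero and untreated controls.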

[3] = system: Malme-3M; experiment: Growth inhibition of human MALME-3M cells incubated for 48 hrs by sulforhodamine B assay; assay type: functional; details: for CC50: read-out: LC50 (the source's name)
Method in brief: (§2)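 Five-dose NCI SRB assay at 100, 10, 1.0, 0.1 and 0.01 μM for 48 h at 37 °C, 5% CO2. Medium was RPMI-1640 with 5% FBS and 2 mM glutamine. Time-zero plates were TCA-fixed at compound addition, A515 read after SRB staining. GI50 was solved from [(Ti−Tz)/(C−Tz)]×100 = 50. Values beyond the tested range are given as > or <.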

[4] = system: OVCAR-4; experiment: Growth inhibition of human OVCAR4 cells incubated for 48 hrs by sulforhodamine B assay; assay type: functional; details: OVCAR-4, 48 h; for CC50: read-out: LC50 (the source's name); method in brief: as §2
[5] = system: HL-60(TB); experiment: Growth inhibition of human HL-60(TB) cells incubated for 48 hrs by sulforhodamine B assay; assay type: functional; details: HL-60, 48 h; for CC50: read-out: LC50 (the source's name)
Method in brief: (§3)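 NCI 60-line screen. Cells in RPMI-1640 with 5% FBS and 2 mM L-glutamine, preincubated 24 h, then time-zero plates TCA-fixed. Compounds from DMSO stocks given at five final concentrations (100, 10, 1.0, 0.1, 0.01 µM) for 48 h at 37 °C, 5% CO2. Cells fixed with 10% TCA, SRB-stained, read at 515 nm. GI50 is the concentration giving 50% lower net protein increase versus control.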

[6] = system: NCI-H322M; experiment: Growth inhibition of human NCI-H322M cells incubated for 48 hrs by sulforhodamine B assay; assay type: functional; details: for CC50: read-out: LC50 (the source's name); method in brief: as §2
[7] = system: SNB-19; experiment: Growth inhibition of human SNB19 cells incubated for 48 hrs by sulforhodamine B assay; assay type: functional; details: SNB-19, 48 h; for CC50: read-out: LC50 (the source's name); method in brief: as §1
[8] = system: SW-620; experiment: Growth inhibition of human SW620 cells incubated for 48 hrs by sulforhodamine B assay; assay type: functional; details: SW-620, 48 h; for CC50: read-out: LC50 (the source's name); method in brief: as §1
[9] = system: A498; experiment: Growth inhibition of human A498 cells incubated for 48 hrs by sulforhodamine B assay; assay type: functional; details: A498, 48 h; for CC50: read-out: LC50 (the source's name); method in brief: as §3
[10] = system: OVCAR-5; experiment: Growth inhibition of human OVCAR5 cells incubated for 48 hrs by sulforhodamine B assay; assay type: functional; details: OVCAR-5, 48 h; for CC50: read-out: LC50 (the source's name); method in brief: as §3
[11] = system: LOX IMVI; experiment: Growth inhibition of human LOXIMVI cells at 10 uM incubated for 48 hrs by sulforhodamine B assay; assay type: functional, cell-based
Method in brief: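 NCI 60-line panel, single 10 μM dose. Cells were grown in RPMI-1640 with 5% FBS and 2 mM L-glutamine and pre-incubated 24 h before compound addition (DMSO stock). Exposure was 48 h at 37 °C, 5% CO2. Cells were fixed with cold TCA (10% final), stained with 0.4% SRB, bound dye dissolved in 10 mM Tris base, A515 read. Growth was taken relative to time-zero and untreated control plates.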

[12] = system: MOLT-4; experiment: Growth inhibition of human MOLT4 cells incubated for 48 hrs by sulforhodamine B assay; assay type: functional; details: MOLT-4, 48 h; for CC50: read-out: LC50 (the source's name); method in brief: as §3
[13] = system: UO-31; experiment: Growth inhibition of human UO31 cells incubated for 48 hrs by sulforhodamine B assay; assay type: functional; details: UO-31, 48 h; for CC50: read-out: LC50 (the source's name); method in brief: as §1
[14] = system: IGROV-1; experiment: Growth inhibition of human IGROV1 cells incubated for 48 hrs by sulforhodamine B assay; assay type: functional; details: IGROV-1, 48 h; for CC50: read-out: LC50 (the source's name); method in brief: as §3
[15] = system: T47D; experiment: Growth inhibition of human T47D cells incubated for 48 hrs by sulforhodamine B assay; assay type: functional; details: for CC50: read-out: LC50 (the source's name); method in brief: as §1
[16] = system: LOX IMVI; experiment: Growth inhibition of human LOXIMVI cells incubated for 48 hrs by sulforhodamine B assay; assay type: functional; details: for CC50: read-out: LC50 (the source's name); method in brief: as §2
[17] = system: U-251; experiment: Growth inhibition of human U251 cells incubated for 48 hrs by sulforhodamine B assay; assay type: functional; details: U-251, 48 h; for CC50: read-out: LC50 (the source's name); method in brief: as §1
[18] = system: OVCAR-3; experiment: Growth inhibition of human OVCAR3 cells incubated for 48 hrs by sulforhodamine B assay; assay type: functional; details: OVCAR-3, 48 h; for CC50: read-out: LC50 (the source's name); method in brief: as §2
[19] = system: UACC-62; experiment: Growth inhibition of human UACC62 cells incubated for 48 hrs by sulforhodamine B assay; assay type: functional; details: UACC-62, 48 h; for CC50: read-out: LC50 (the source's name); method in brief: as §3
[20] = system: SNB-75; experiment: Growth inhibition of human SNB75 cells incubated for 48 hrs by sulforhodamine B assay; assay type: functional; details: SNB-75, 48 h; for CC50: read-out: LC50 (the source's name); method in brief: as §3
[21] = system: Hs-578T; experiment: Growth inhibition of human Hs578T cells incubated for 48 hrs by sulforhodamine B assay; assay type: functional; details: for CC50: read-out: LC50 (the source's name); method in brief: as §2
[22] = system: MDA-MB-435; experiment: Growth inhibition of human MDA-MB-435 cells incubated for 48 hrs by sulforhodamine B assay; assay type: functional; details: MDA-MB-435, 48 h; for CC50: read-out: LC50 (the source's name); method in brief: as §2
[23] = system: Candida albicans; experiment: Growth inhibition of Candida albicans ATCC 10231 at 31.25 ug/ml incubated for 48 hrs under dark condition by broth microdilution method relative to control; assay type: functional; details: ATCC 10231, 48 h, read-out: GI
Method in brief: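 CLSI M27-A3 broth microdilution in RPMI-1640, DMSO ≤1%. Inoculum 1-5 × 10^3 CFU/mL. Incubated 48 h at 30 °C, dark. % inhibition = 100 − (OD405 test − sterility control)/(OD405 growth control − sterility control), with growth and sterility control wells. Triplicate.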

For `COc1ccc(C2=NN(C=O)C(c3cccc(Nc4ccnc5cc(Cl)ccc45)c3)C2)cc1` (configuration not stated), the GI50 [1] was 4.45 µM, the CC50 [1] was greater than 100 µM and the “growth inhibition (GI)” value [2] was “Active”. For the same compound, the GI50 [3] was 2.04 µM, the CC50 [3] was greater than 100 µM and the GI50 [4] was 1.54 µM. For the same compound, the CC50 [4] was greater than 100 µM, the GI50 [5] was 2.03 µM and the CC50 [5] was 33.6 µM. The GI50 [6] was 6.51 µM, the CC50 [6] was greater than 100 µM and the GI50 [7] was 5.11 µM. It also gave a CC50 [7] greater than 100 µM, a GI50 [8] of 1.73 µM and a CC50 [8] greater than 100 µM. For the same compound, the GI50 [9] was 1.35 µM, the CC50 [9] was greater than 100 µM and the GI50 [10] was 11.3 µM. The CC50 [10] was greater than 100 µM, the “growth inhibition (GI)” value [11] was “Active” and the GI50 [12] was 2.37 µM. It also gave a CC50 [12] greater than 100 µM, a GI50 [13] of 3.25 µM and a CC50 [13] greater than 100 µM. The GI50 [14] was 3.71 µM, the CC50 [14] was greater than 100 µM and the GI50 [15] was 1.39 µM. For the same compound, the CC50 [15] was greater than 100 µM, the GI50 [16] was 2.52 µM and the CC50 [16] was 39 µM. For the same compound, the GI50 [17] was 2.77 µM, the CC50 [17] was 51.1 µM and the GI50 [18] was 1.97 µM. It also gave a CC50 [18] of 63.7 µM, a GI50 [19] of 2.41 µM and a CC50 [19] of 68.1 µM. For the same compound, the GI50 [20] was 2.56 µM, the CC50 [20] was greater than 100 µM and the GI50 [21] was 3.92 µM. For the same compound, the CC50 [21] was greater than 100 µM, the GI50 [22] was 0.37 µM and the CC50 [22] was greater than 100 µM. The inhibition of growth at 31.25 µg/mL [23] was 14.7%.
For `O=CN1N=C(c2ccc(Cl)cc2)CC1c1cccc(Nc2ccnc3cc(Cl)ccc23)c1` (configuration not stated), the GI50 [1] was 3.99 µM, the CC50 [1] was greater than 100 µM and the “growth inhibition (GI)” value [2] was “Active”. It also gave a GI50 [3] of 1.27 µM, a CC50 [3] of 76.6 µM and a GI50 [4] of 0.64 µM. For the same compound, the CC50 [4] was 79.8 µM, the GI50 [5] was 1.27 µM and the CC50 [5] was greater than 100 µM. For the same compound, the GI50 [6] was 5.52 µM, the CC50 [6] was greater than 100 µM and the GI50 [7] was 4.19 µM. It also gave a CC50 [7] greater than 100 µM, a GI50 [8] of 1.61 µM and a CC50 [8] greater than 100 µM. It also gave a GI50 [9] of 0.98 µM, a CC50 [9] greater than 100 µM and a GI50 [10] of 9.42 µM. The CC50 [10] was greater than 100 µM, the “growth inhibition (GI)” value [11] was “Active” and the GI50 [12] was 1.13 µM. For the same compound, the CC50 [12] was greater than 100 µM, the GI50 [13] was 1.7 µM and the CC50 [13] was greater than 100 µM. It also gave a GI50 [14] of 1.44 µM, a CC50 [14] greater than 100 µM and a GI50 [15] of 0.82 µM. For the same compound, the CC50 [15] was greater than 100 µM, the GI50 [16] was 1.29 µM and the CC50 [16] was 9.05 µM. For the same compound, the GI50 [17] was 2.47 µM, the CC50 [17] was 53.9 µM and the GI50 [18] was 1.1 µM. For the same compound, the CC50 [18] was 83.3 µM, the GI50 [19] was 1.14 µM and the CC50 [19] was 87.8 µM. The GI50 [20] was 1.7 µM, the CC50 [20] was greater than 100 µM and the GI50 [21] was 3.23 µM. The CC50 [21] was greater than 100 µM, the GI50 [22] was 0.38 µM and the CC50 [22] was greater than 100 µM. The inhibition of growth at 31.25 µg/mL [23] was 24.5%.
With `COc1cc(C(=O)/C=C/c2cccc(Nc3ccnc4cc(Cl)ccc34)c2)cc(OC)c1OC` the GI50 [1] was 1.16 µM, the “growth inhibition (GI)” value [2] was “Active” and the GI50 [3] was 1.46 µM. The CC50 [3] was 7.8 µM, the GI50 [4] was 1.26 µM and the CC50 [4] was 5.26 µM. For the same compound, the GI50 [5] was 1.82 µM, the CC50 [5] was greater than 100 µM and the GI50 [6] was 1.52 µM. For the same compound, the CC50 [6] was 7.08 µM, the GI50 [7] was 1.18 µM and the CC50 [7] was 5.08 µM. The GI50 [8] was 0.45 µM, the CC50 [8] was greater than 100 µM and the GI50 [9] was 1.54 µM. It also gave a CC50 [9] greater than 100 µM, a GI50 [10] of 1.7 µM and a CC50 [10] of 6.37 µM. The “growth inhibition (GI)” value [11] was “Active”, the GI50 [12] was 1.79 µM and the CC50 [12] was greater than 100 µM. It also gave a GI50 [13] of 0.57 µM, a CC50 [13] of 4.42 µM and a GI50 [14] of 1.32 µM. For the same compound, the CC50 [14] was greater than 100 µM, the GI50 [15] was 1.22 µM and the CC50 [15] was 8.26 µM. The GI50 [16] was 0.37 µM, the CC50 [16] was 3.95 µM and the GI50 [17] was 0.91 µM. It also gave a CC50 [17] of 5.19 µM, a GI50 [18] of 0.39 µM and a CC50 [18] of 3.85 µM. For the same compound, the GI50 [19] was 1.03 µM, the CC50 [19] was 5.4 µM and the GI50 [20] was 1.31 µM. The CC50 [20] was greater than 100 µM, the GI50 [21] was 2.49 µM and the CC50 [21] was greater than 100 µM. The GI50 [22] was 0.47 µM and the inhibition of growth at 31.25 µg/mL [23] was 6.92%.
